Data on 4 compounds can be found in ChEMBL document CHEMBL1157474, “[11C]cyclopropyl-FLB 457: a PET radioligand for low densities of dopamine D2 receptors” (Bioorg Med Chem, 2008).

The target of one data set is D(2) dopamine receptor (Homo sapiens, UniProt P14416). Description: Binding affinity to dopamine D2 receptor.
Data set [1] concerns Macaca fascicularis. The data set is described as follows: Binding affinity to dopamine D3 receptor in iv dosed cynomolgus monkey brain cerebellum pretreated with raclopride by PET. In kind it is organism-based. The note with it: tested as the 11C-labelled form.
The subject of data set [2] is Macaca fascicularis. Description: Binding affinity to dopamine D2 receptor in iv dosed cynomolgus monkey brain cerebellum pretreated with raclopride by PET. In kind it is organism-based. To be noted: tested as the 11C-labelled form.
The nature of data set [3]: Ratio of drug uptake in cerebellum to parietal cortex in iv dosed cynomolgus monkey by PET. Format: ADME, organism-based, Macaca fascicularis. The note with it: in vivo.
The nature of data set [4]: Ratio of drug uptake in cerebellum to temporal cortex in iv dosed cynomolgus monkey by PET. In kind it is ADME, organism-based, Macaca fascicularis. The note with it: in vivo.
Data set [5] can be described thus: Ratio of drug uptake in cerebellum to putamen in iv dosed cynomolgus monkey after 84 mins by PET. Format: ADME, organism-based, Macaca fascicularis. The note with it: in vivo, 1.4 h. The essentials:
(§1)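 Baseline PET in ketamine/xylazine-anaesthetized cynomolgus monkeys after i.v. bolus of 56.2 ± 0.2 MBq tracer, scanned to 93 min. Regional radioactivity expressed as %SUV; region-to-cerebellum ratios taken at 84 min, cerebellum serving as reference region for free plus non-specific binding.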

Data set [6] in a line: Ratio of drug uptake in cerebellum to pallidum in iv dosed cynomolgus monkey after 84 mins by PET. In kind it is ADME, organism-based, Macaca fascicularis. The note with it: in vivo, 1.4 h. In outline: as §1
Data set [7] in a line: Metabolic stability in cynomolgus monkey plasma after 45 mins. The note with it: read-out: Stability. In kind it is ADME, cell-free, Macaca fascicularis. The essentials:
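Monkey femoral vein blood drawn at 4, 15, 30, 45 min post-injection; plasma deproteinized with acetonitrile, centrifuged at 2000 x g, supernatant run on reverse-phase C18 radio-HPLC with acetonitrile/0.01 M phosphoric acid gradient, 6 mL/min; parent fraction versus polar metabolites; recovery checked by NaI well counting.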

A short description of data set [8]: Ratio of drug uptake in occipital cortex to cerebellum in iv dosed cynomolgus monkey by PET. The note with it: in vivo.
Data set [9] can be described thus: Ratio of drug uptake in cerebellum to caudate nucleus in iv dosed cynomolgus monkey after 84 mins by PET. Format: ADME, organism-based, Macaca fascicularis. The note with it: in vivo, 1.4 h. The essentials:
as §1

A short description of data set [10]: Protein binding in cynomolgus monkey plasma at 10 MBq. In kind it is ADME, cell-free, Macaca fascicularis. To be noted: read-out: PPB (converted). The essentials:
(§2)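 Monkey plasma (baseline or after raclopride pretreatment) mixed with tracer (~10 MBq) for 10 min at room temperature, then ultrafiltered (YM-30 membrane) by centrifugation; filtrate counted versus incubate. Duplicates; corrected for membrane binding using 0.9% NaCl controls.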

The next data set deals with Brain. Description: Drug uptake in iv dosed cynomolgus monkey brain after 7.5 mins by PET. To be noted: in vivo, 0.125 h. Format: ADME, organism-based, Macaca fascicularis. In outline:
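Ketamine/xylazine-anaesthetized cynomolgus monkeys given 56.2 ± 0.2 MBq [11C] tracer i.v. bolus over 5 sec into sural vein; 3D PET to 93 min. Whole-brain %ID = whole-brain ROI radioactivity concentration × ROI volume (~65 mL) / injected radioactivity × 100, plotted versus time; brain activity assumed unchanged radioligand.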

A short description of data set [11]: Lipophilicity, log D at pH 7.4 by shake flask method. In kind it is physicochemical. To be noted: buffer. The essentials: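 Shake-flask logD at pH 7.4: tracer in 1-octanol/phosphate buffer (pH 7.4), shaken 3 min; buffer replaced and repeated. Four octanol portions re-extracted with buffer (vortex 2 min, centrifuge 4 min at 2000 x g); both layers counted; D = octanol cpm/mL over buffer cpm/mL.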

Data set [12] in a line: Ratio of drug uptake in cerebellum to thalamus in iv dosed cynomolgus monkey by PET. In kind it is ADME, organism-based, Macaca fascicularis. The note with it: in vivo.
Data set [13] is described as follows: Ratio of drug uptake in cerebellum to frontal cortex in iv dosed cynomolgus monkey by PET. In kind it is ADME, organism-based, Macaca fascicularis. To be noted: in vivo.
Data set [14] can be described thus: Protein binding in cynomolgus monkey plasma at 10 MBq in presence of raclopride. In kind it is ADME, cell-free, Macaca fascicularis. The note with it: read-out: PPB (converted). In outline: as §2

The structures appear in SMILES notation.

Chain of D(2) dopamine receptor (P14416 whole entry): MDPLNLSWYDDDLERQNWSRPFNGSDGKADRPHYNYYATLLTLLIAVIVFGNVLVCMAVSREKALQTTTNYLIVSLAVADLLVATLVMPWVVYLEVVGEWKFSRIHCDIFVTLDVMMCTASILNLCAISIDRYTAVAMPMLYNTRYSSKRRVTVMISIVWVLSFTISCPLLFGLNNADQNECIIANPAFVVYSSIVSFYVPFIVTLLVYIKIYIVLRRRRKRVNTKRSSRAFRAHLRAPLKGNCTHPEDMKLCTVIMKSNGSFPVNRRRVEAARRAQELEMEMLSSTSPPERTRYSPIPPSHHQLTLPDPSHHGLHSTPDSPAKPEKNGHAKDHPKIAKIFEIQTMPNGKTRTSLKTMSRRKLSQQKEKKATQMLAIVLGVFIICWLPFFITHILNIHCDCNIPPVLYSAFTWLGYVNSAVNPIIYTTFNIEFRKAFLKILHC

For orientation: Ki means a dissociation constant, usually derived from enzyme kinetics or from competition with a known ligand. As for `CCN1CCC[C@H]1CNC(=O)c1cc(Br)cc(OC)c1OC`, the Ki at D(2) dopamine receptor came out at 3 pM.

Take `COc1cc(Br)cc(C(=O)NC[C@@H]2CCCN2CC2CC2)c1OC`: the Activity in the data set with Macaca fascicularis [1] and with Macaca fascicularis [2] was 50% throughout.

By logD is commonly meant lipophilicity at a set pH, counting ionised and neutral species. `COc1cc(Br)cc(C(=O)NC[C@@H]2CCCN2CC2CC2)c1O[11CH3]`: the Ratio is 2.98 in data set [3]; 2.59 in data set [4]; 7.61 in data set [5]; 5.4 in [6]; 2.08 in [8]; 6.6 in data set [9]. Also, the figures for the Ratio in [12] and in [13] were 3.7 and 3.24, respectively. Moreover, the remaining at 0.75 h in data set [7] is 60%. The fraction unbound at 10 MBq in data set [10] was 0.68; in data set [14], 0.64. In the data set with Brain, this compound had a Drug uptake of 4.4 %ID. Further, the log distribution coefficient (logD) in [11] is 1.82.

For `CCN1CCC[C@H]1CNC(=O)c1cc(Br)cc(OC)c1O[11CH3]`, in [11], the logD worked out at 1.33.
